From ChEMBL document CHEMBL1157882, “Novel 2-[(benzylamino)methyl]pyrrolidine-3,4-diol derivatives as alpha-mannosidase inhibitors and with antitumor activities against hematological and solid malignancies” (Bioorg Med Chem, 2010)
Calls of active or inactive are those of the source. The calls are words filed in the database; no cut-off is given here.

How the values were obtained:
[1] = test system: Oryza sativa; assay: Inhibition of alpha-glucosidase from rice at 1 mM at pH 4
Summary of the method: (§1)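 Glycosidase panel of commercial enzymes assayed at each enzyme's optimal pH with compound at 1 mM; percentage inhibition of enzyme activity calculated.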

[2] = target: Glucoamylase (Aspergillus niger) (UniProt P69328); assay: Inhibition of amyloglucosidase from Aspergillus niger at 1 mM at pH 5; summary of the method: as §1
[3] = test system: Prunus dulcis; assay: Inhibition of beta-glucosidase from almond at 1 mM at pH 5; summary of the method: as §1
[4] = test system: Canavalia ensiformis; assay: Inhibition of alpha-mannosidase from jack bean at 1 mM at pH 5; summary of the method: as §1
[5] = Inhibition of alpha-mannosidase from jack bean at pH 5; parameters: species or system Canavalia ensiformis
[6] = test system: Helix pomatia; assay: Inhibition of beta-mannosidase from snail at pH 4; parameters: concentration or dose not given beside the values; settings: concentration not given here
[7] = test system: Aspergillus niger; assay: Inhibition of beta-xylosidase from Aspergillus niger at pH 5; parameters: concentration or dose not given beside the values; settings: concentration not given here
[8] = test system: Canavalia ensiformis; assay: Inhibition of beta-N-acetylglucosaminidase from jack bean at pH 5; parameters: concentration or dose not given beside the values; settings: concentration not given here
[9] = species: Bos taurus; assay: Inhibition of beta-N-acetylglucosaminidase from bovine kidney at pH 4; parameters: concentration or dose not given beside the values; settings: concentration not given here
[10] = test system: U-266; assay: Cytotoxicity against human U266 cells after 72 hrs by colorimetric assay; type: functional, cell-based
Summary of the method: (§2)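 Cells grown in McCoy's medium (adherent lines) or RPMI-1640 (U266), each with 10% FBS, L-glutamine and antibiotics, at 37 °C in 5% CO₂. Compound dissolved as a 100 mM DMSO stock, final DMSO ≤0.4%. Cells were exposed for 72 h across a 10^-2 to 400 µM range. Viability was read by CellTiter 96 Aqueous (2–4 h incubation, absorbance 490 nm). Triplicate wells; IC50 from curve fitting.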

[11] = test system: Jurkat; assay: Cytotoxicity against human Jurkat cells after 72 hrs by colorimetric assay; type: functional, cell-based
[12] = Cytotoxicity against human U87 cells after 72 hrs by colorimetric assay; type: functional, cell-based, U-87MG ATCC; summary of the method: as §2
[13] = test system: PC-3; assay: Cytotoxicity against human PC3 cells after 72 hrs by colorimetric assay; type: functional, cell-based; summary of the method: as §2
[14] = test system: A549; assay: Cytotoxicity against human A549 cells after 72 hrs by colorimetric assay; type: functional, cell-based; summary of the method: as §2
[15] = test system: MCF7; assay: Cytotoxicity against human MCF7 cells after 72 hrs by colorimetric assay; type: functional, cell-based; summary of the method: as §2
[16] = test system: MDA-MB-231; assay: Cytotoxicity against human MDA-MB-231 cells after 72 hrs by colorimetric assay; type: functional, cell-based; summary of the method: as §2
[17] = test system: BT-474; assay: Cytotoxicity against human BT474 cells after 72 hrs by colorimetric assay; type: functional, cell-based; summary of the method: as §2
[18] = test system: SK-BR-3; assay: Cytotoxicity against human SKBR3 cells after 72 hrs by colorimetric assay; type: functional, cell-based; summary of the method: as §2
[19] = target: T1, Tissue alpha-L-fucosidase (Bos taurus) (UniProt Q2KIM0); assay: Inhibition of alpha-L-fucosidase from bovine kidney at 1 mM at pH 6; summary of the method: as §1
T1 sequence (whole entry): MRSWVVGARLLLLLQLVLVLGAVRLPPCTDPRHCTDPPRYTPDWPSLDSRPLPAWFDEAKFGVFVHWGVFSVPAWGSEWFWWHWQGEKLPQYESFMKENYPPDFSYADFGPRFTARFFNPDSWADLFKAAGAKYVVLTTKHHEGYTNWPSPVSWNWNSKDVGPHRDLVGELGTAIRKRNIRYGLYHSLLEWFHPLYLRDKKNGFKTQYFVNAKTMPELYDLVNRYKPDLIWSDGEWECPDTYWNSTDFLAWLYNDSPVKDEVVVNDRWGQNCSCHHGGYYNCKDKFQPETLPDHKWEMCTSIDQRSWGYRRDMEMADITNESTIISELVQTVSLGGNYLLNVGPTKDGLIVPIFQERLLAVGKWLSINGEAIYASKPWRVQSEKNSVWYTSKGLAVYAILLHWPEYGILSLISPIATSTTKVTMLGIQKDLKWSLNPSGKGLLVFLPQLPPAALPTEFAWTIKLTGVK

[20] = target: Alpha-galactosidase (Coffea arabica) (UniProt Q42656); assay: Inhibition of alpha-galactosidase from coffee beans at 1 mM at pH 6; summary of the method: as §1
[21] = target: Beta-galactosidase (Escherichia coli) (UniProt Q8VNN2); assay: Inhibition of beta-galactosidase from Escherichia coli at 1 mM at pH 7; summary of the method: as §1
[22] = target: T2, Beta-galactosidase (Aspergillus oryzae) (UniProt Q2U7N3); assay: Inhibition of beta-galactosidase from Aspergillus oryzae at 1 mM at pH 4; summary of the method: as §1
T2 sequence (whole entry): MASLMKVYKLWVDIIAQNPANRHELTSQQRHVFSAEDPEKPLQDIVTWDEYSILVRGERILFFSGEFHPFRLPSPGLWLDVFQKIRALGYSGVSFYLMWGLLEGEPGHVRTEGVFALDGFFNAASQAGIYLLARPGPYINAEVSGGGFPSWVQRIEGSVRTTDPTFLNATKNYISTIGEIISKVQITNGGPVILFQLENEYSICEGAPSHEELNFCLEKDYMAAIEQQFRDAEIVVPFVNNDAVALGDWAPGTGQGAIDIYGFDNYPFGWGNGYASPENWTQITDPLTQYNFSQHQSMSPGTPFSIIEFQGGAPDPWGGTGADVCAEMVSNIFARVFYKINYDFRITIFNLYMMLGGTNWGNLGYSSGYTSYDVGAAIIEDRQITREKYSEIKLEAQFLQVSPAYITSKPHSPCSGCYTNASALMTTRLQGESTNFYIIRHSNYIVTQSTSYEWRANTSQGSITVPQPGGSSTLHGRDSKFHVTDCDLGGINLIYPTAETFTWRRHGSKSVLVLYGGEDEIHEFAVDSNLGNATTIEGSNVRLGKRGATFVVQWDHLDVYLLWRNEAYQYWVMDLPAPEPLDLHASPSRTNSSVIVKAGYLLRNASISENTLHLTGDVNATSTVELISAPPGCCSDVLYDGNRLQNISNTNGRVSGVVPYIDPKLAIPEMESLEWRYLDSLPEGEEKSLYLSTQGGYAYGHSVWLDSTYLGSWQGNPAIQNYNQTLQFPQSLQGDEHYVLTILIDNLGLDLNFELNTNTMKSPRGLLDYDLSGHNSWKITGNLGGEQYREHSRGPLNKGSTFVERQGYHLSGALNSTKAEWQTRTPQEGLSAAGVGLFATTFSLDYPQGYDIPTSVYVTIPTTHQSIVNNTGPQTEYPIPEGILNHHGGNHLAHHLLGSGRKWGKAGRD

[23] = test system: Saccharomyces cerevisiae; assay: Inhibition of alpha-glucosidase from yeast at 1 mM at pH 7; summary of the method: as §1
[24] = test system: Jurkat; assay: Cytotoxicity in human Jurkat cells overexpressing Bcl2 assessed as cell death at 40 uM after 72 hrs by propidium iodide-staining based flow cytometry; type: functional
Summary of the method: (§3)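 Jurkat T cells stably overexpressing Bcl-2, plus vector controls, in RPMI-1640 with 10% FBS. Seeded at 4×10⁴ per well and treated for 72 h with 40 µM etoposide, 2 µM doxorubicin or 50 µM compound. Dead cells counted by propidium iodide staining and flow cytometry; means of triplicates with SD.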

[25] = test system: Jurkat; assay: Cytotoxicity in human Jurkat cells overexpressing Bcl2 assessed as cell death at 2 uM after 72 hrs by propidium iodide-staining based flow cytometry; type: functional; summary of the method: as §3
[26] = Homo sapiens, U-266, 72 h, read-out: IC50
[27] = Homo sapiens, Jurkat, 72 h, read-out: IC50
[28] = Homo sapiens, U-87 MG, 72 h, read-out: IC50
[29] = Homo sapiens, PC-3, 72 h, read-out: IC50
[30] = Homo sapiens, A549, 72 h, read-out: IC50
[31] = Homo sapiens, MCF7, 72 h, read-out: IC50
[32] = Homo sapiens, MDA-MB-231, 72 h, read-out: IC50
[33] = Homo sapiens, BT-474, 72 h, read-out: IC50
[34] = Homo sapiens, SK-BR-3, 72 h, read-out: IC50

Beta-galactosidase (Escherichia coli), sequence (Q8VNN2 whole entry, looked up): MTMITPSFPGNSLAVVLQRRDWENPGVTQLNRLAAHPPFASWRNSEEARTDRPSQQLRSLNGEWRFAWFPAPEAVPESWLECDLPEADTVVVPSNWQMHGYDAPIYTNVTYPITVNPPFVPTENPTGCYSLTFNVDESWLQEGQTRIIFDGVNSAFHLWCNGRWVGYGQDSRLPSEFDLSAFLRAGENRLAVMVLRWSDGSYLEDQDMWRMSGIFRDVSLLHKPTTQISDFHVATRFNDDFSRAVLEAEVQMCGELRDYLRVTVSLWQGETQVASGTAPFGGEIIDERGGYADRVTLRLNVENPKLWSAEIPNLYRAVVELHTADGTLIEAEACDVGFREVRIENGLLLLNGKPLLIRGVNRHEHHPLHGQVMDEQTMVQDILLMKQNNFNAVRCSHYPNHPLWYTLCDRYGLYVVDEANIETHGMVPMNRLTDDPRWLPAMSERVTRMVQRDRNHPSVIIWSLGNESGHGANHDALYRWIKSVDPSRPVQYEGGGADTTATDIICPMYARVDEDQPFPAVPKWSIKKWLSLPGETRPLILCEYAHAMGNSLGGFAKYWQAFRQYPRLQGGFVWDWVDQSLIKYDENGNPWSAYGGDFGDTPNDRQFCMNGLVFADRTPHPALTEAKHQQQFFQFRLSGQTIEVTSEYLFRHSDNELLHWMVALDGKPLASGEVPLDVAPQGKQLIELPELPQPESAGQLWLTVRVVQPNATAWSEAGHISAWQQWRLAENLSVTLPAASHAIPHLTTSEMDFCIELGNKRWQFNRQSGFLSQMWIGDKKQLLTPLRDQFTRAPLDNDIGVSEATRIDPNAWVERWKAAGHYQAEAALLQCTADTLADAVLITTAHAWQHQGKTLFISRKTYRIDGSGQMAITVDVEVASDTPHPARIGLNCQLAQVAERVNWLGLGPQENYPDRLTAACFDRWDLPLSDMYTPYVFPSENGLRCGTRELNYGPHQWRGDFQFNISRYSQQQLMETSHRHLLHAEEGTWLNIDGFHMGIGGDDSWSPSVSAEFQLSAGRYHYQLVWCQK
Glucoamylase (Aspergillus niger), sequence (P69328 whole entry): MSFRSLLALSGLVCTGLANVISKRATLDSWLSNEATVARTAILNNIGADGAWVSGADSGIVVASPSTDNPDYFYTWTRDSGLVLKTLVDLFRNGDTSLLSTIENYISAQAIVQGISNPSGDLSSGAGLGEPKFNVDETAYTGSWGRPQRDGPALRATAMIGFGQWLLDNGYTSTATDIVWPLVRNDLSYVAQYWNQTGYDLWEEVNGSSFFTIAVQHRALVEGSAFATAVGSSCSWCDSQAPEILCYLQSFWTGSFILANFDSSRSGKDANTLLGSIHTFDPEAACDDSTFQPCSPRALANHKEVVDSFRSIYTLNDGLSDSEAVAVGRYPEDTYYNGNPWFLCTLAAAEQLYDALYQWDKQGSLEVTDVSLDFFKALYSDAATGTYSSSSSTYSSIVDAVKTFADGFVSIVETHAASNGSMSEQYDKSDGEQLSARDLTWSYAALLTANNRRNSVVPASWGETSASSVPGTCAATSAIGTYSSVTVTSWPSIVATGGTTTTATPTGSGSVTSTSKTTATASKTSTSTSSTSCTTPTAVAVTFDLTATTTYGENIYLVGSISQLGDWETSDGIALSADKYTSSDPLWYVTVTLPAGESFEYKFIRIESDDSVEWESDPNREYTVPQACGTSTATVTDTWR
Alpha-galactosidase (Coffea arabica), sequence (Q42656 16-378 limits assumed): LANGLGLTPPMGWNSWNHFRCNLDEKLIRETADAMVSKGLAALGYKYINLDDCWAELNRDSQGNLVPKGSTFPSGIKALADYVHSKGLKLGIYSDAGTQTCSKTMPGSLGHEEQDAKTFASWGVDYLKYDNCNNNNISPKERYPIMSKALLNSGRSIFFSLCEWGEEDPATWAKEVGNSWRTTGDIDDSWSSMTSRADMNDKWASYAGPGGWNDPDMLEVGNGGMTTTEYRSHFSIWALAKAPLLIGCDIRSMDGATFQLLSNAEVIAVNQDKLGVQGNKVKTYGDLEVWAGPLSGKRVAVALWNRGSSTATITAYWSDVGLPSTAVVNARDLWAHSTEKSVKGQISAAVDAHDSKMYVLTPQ

Structure (SMILES)	inhibition [1] [%]	inhibition [2] [%]	inhibition [3] [%]	inhibition [4] [%]	IC50 [5] [µM]	Ki [5] [µM]	inhibition [6] [%]	inhibition [7] [%]	inhibition [8] [%]	inhibition [9] [%]	inhibition [19] [%]	inhibition [20] [%]	inhibition [21] [%]	inhibition [22] [%]	inhibition [23] [%]	IC50 [10, 26] [µM]	IC50 [11, 27] [µM]	IC50 [12, 28] [µM]	IC50 [13, 29] [µM]	IC50 [14, 30] [µM]	also measured
OC[C@H](NC[C@H]1NC[C@H](O)[C@@H]1O)c1ccc(OCc2ccccc2)cc1	< 10	< 10	40	99	1.4	0.6	< 10	45	< 10	< 10	< 10	< 10	< 10	< 10	45						IC50 ([10]; u-266): Not Active; IC50 ([11]; jurkat): Not Active; IC50 ([12]; u-87mg atcc): Not Active; IC50 ([13]; pc-3): Not Active; IC50 ([14]; a549): Not Active; IC50 ([15]; mcf7): Not Active; IC50 ([16]; mda-mb-231): Not Active; IC50 ([17]; bt-474): Not Active; IC50 ([18]; sk-br-3): Not Active
COc1cc([C@@H]2c3cc4c(cc3[C@@H](O[C@@H]3O[C@@H]5CO[C@@H](C)O[C@H]5[C@H](O)[C@H]3O)[C@H]3COC(=O)[C@H]23)OCO4)cc(OC)c1O																					Activity [24]: inactive
C=CCOc1ccc([C@H](CO)NC[C@H]2NC[C@H](O)[C@@H]2O)cc1	< 10	< 10	72	99	0.9	0.5	< 10	28	< 10	< 10	< 10	< 10	< 10	< 10	41	> 200	> 200	> 200	> 200	> 200	IC50 [15, 31]: > 200 µM; IC50 [16, 32]: > 200 µM; IC50 [17, 33]: > 200 µM; IC50 [18, 34]: > 200 µM
OC[C@H](NC[C@H]1NC[C@H](O)[C@@H]1O)c1ccc(-c2ccccc2)cc1	< 10	< 10	20	99	1.4	0.9	< 10	50	< 10	< 10	< 10	< 10	< 10	< 10	24	> 200	> 200	> 200	> 200	> 200	IC50 [15, 31]: > 200 µM; IC50 [16, 32]: > 200 µM; IC50 [17, 33]: > 200 µM; IC50 [18, 34]: > 200 µM
OC[C@H](NC[C@H]1NC[C@H](O)[C@@H]1O)c1ccc(-c2ccsc2)cc1	< 10	< 10	36	97	1.1	0.8	< 10	50	< 10	< 10	< 10	< 10	< 10	< 10	< 10						IC50 ([10]; u-266): Not Active; IC50 ([11]; jurkat): Not Active; IC50 ([12]; u-87mg atcc): Not Active; IC50 ([13]; pc-3): Not Active; IC50 ([14]; a549): Not Active; IC50 ([15]; mcf7): Not Active; IC50 ([16]; mda-mb-231): Not Active; IC50 ([17]; bt-474): Not Active; IC50 ([18]; sk-br-3): Not Active
COc1cccc2c1C(=O)c1c(O)c3c(c(O)c1C2=O)C[C@@](O)(C(=O)CO)C[C@@H]3O[C@H]1C[C@H](N)[C@H](O)[C@H](C)O1																					Activity [25]: inactive
COc1ccc([C@H](CO)NC[C@H]2NC[C@H](O)[C@@H]2O)cc1	< 10	< 10	62	98	0.8	0.5	< 10	28	< 10	< 10	< 10	< 10	< 10	< 10	41	> 200	> 200	> 200	> 200	> 200	IC50 [15, 31]: > 200 µM; IC50 [16, 32]: > 200 µM; IC50 [17, 33]: > 200 µM; IC50 [18, 34]: > 200 µM
